Consider six compounds from article PMC2846993 (Biochimica et biophysica acta, 2010).

“And” between values parts separate entries of the source, which are not always exact repeats. Identical values can stand only once.

Data set [1] concerns the target T1, Glu^1-Pg activation by uPA (Homo sapiens, UniProt P00747). Briefly: uPA-catalyzed Pg activation, chromogenic substrate S-2251. The data set is classed as biochemical. The settings on record: 1 mM 6-AHA.
Data set [2] relates to Glu^1-Pg. The settings on record: saturating amounts of 6-AHA, Cl^−-containing buffer; ref [14],[19],[20]; cited from earlier work.
Data set [3] concerns the target T1, Glu^1-Pg activation by uPA. To be noted: 6-AHA, acetate buffer; ref [34]; cited from earlier work.
The target in data set [4] is Wild type (wt) human Glu^1-Pg (plasminogen) (human). Briefly: SPR.
Data set [5] deals with Glu^1-Pg activation by SK (Homo sapiens, UniProt P00747). Briefly: SK-mediated. The data set is classed as biochemical, human Glu^1-Pg; SK from Streptococcus equisimilis.
Data set [6] is described as follows: Sedimentation equilibrium / self-association. The data set is classed as physicochemical. To be noted: PAM 22 μM, 20 °C, representative scan at 15,000 rpm. A digest of the protocol: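 Test protein at 22 μM final in 10 mM HEPES/100 mM NaCl, pH 7.4, at 20 °C. Centrifuged at 10,000 and 15,000 rpm. Apparent molecular weight came from a global fit of three scans at both speeds. Radius vs absorbance was simulated for the purely monomeric protein.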

T1 sequence (P00747 20-810 limits assumed): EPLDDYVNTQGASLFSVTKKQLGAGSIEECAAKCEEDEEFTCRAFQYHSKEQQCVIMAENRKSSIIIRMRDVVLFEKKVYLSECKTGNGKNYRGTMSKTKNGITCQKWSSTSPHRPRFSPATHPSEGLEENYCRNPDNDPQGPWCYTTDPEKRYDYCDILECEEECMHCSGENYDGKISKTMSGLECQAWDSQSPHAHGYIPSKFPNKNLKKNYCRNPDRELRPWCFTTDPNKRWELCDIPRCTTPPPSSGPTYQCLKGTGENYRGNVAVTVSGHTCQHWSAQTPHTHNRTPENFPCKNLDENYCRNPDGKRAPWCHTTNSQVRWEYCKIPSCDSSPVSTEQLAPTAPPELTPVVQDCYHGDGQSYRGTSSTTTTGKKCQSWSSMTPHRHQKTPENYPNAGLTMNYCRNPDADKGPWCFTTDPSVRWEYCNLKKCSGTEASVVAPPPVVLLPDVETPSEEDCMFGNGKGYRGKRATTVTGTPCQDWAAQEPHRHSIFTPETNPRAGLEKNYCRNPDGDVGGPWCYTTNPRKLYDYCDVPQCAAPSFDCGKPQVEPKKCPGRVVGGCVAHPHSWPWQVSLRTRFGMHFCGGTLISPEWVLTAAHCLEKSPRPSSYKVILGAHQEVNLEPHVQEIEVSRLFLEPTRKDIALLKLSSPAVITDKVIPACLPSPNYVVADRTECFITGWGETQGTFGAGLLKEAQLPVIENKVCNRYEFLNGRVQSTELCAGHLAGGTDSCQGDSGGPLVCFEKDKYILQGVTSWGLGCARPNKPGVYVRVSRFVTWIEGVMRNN

Consider `NCCCCCC(=O)O` [6-AHA, 6-aminohexanoic acid], for which the figures for the “rate enhancement of uPA-catalyzed Pm generation” value in data set [1] (Cl^− buffer (data not shown)) and in data set [1] (acetate buffer (data not shown)) were 2.2 fold and 1.1 fold, respectively. Further, in data set [2], the “decrease in sedimentation coefficient (S°20,w) of Pg” value is “approximately 1 unit”. Further, in data set [3], the “increase in Pg conversion by uPA” value is 1.2 fold.
In general, Kd refers to the free concentration of one partner at which half of the binding sites on the other are occupied at equilibrium, for simple one-to-one binding. As usually defined, the koff is the first-order rate constant of dissociation. A higher koff goes with fast dissociation. Usually kon stands for the rate constant with which the complex forms. Take “K^98A/K^111A PAM (KK-PAM) (from UniProt P49054 30-384) (natural protein)”: in data set [4], the Kd is 38 nM and 44 nM; the koff was 0.0095 s⁻¹; the kon came out at 250000 M⁻¹ s⁻¹.
In data set [4], “K^98A/R^101A/H^102A/E^104A/K^111A PAM (KRHEK-PAM) (from UniProt P49054 30-384) (natural protein)” returned a Kd of 50 nM, a koff of 0.017 s⁻¹ and a kon of 340000 M⁻¹ s⁻¹.
Regarding “R^101A/H^102A PAM (RH-PAM) (from UniProt P49054 30-384) (natural protein)”, in data set [4], the dissociation constant (Kd) was 424 nM and 731 nM; the koff worked out at 0.014 s⁻¹; the kon is 33000 M⁻¹ s⁻¹.
Consider “Wt-PAM (Pg-binding group A streptococcal M-like protein, GAS strain NS13) (from UniProt P49054 30-384) (natural protein)”, for which, in data set [4], the Kd is 23 nM and 33 nM; the koff was 0.0079 s⁻¹; the kon amounted to 340000 M⁻¹ s⁻¹.
For the compound “wt-PAM: Pg-binding group A streptococcal M-like protein, GAS strain NS13, full-length wild type (VEKLTADAELQRLKNERHEEAELERLKSEY)”, the “increase in SK-mediated Pg activation rate” value in data set [5] (20 nM PAM, Pg 80 nM, equimolar SK, 10 mM HEPES/100 mM NaCl, pH 7.4) worked out at 3.6 fold. Further, the “enhancement in Pg conversion rate by SK” value in data set [5] (500 nM PAM, Cl^− buffer (data not shown)) was 220 fold. Also, the “apparent molecular weight (Mw,app), self-association” value in data set [6] was found to be 71600.
